We go through six molecules from ChEMBL document CHEMBL1817629, “Design, synthesis, bioconversion, and pharmacokinetics evaluation of new ester prodrugs of olmesartan” (Eur J Med Chem, 2011).

Data set [1] can be described thus: Metabolic stability in rat plasma assessed as compound remaining at 50 ug/mL after 30 mins by LC-MS/MS analysis. The data set is classed as ADME, cell-free. The note with it: read-out: Stability. The gist of the method:
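Prodrug at 50 μg/mL in rat plasma, incubated 30 min at 37 °C; samples analyzed immediately by LC-MS/MS, reported as percent of compound remaining.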

Data set [2] is described as follows: Stability of the compound in rat liver microsomes assessed as half life at 1 uM by LC/MS/MS analysis. The format is ADME, Microsome. The essentials:
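Rat liver microsomes (0.5 mg/mL total protein) with 1.2 mM NADPH in 100 mM phosphate buffer pH 7.4; prodrug added from acetonitrile stock (100 μM) to final 1 μM. Kept at 37 °C, sampled 0, 15, 30, 60, 120 min. Stopped with two volumes cold acetonitrile plus internal standard, centrifuged, supernatant by LC-MS/MS. Mean of duplicate experiments.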
For orientation: Microsomes from liver hold many membrane-bound enzymes, among them those of drug oxidation.

Data set [3] in a line: Stability of the compound in simulated gastric juice assessed as half life at 1 uM by LC/MS/MS analysis. The format is physicochemical. The gist of the method:
(§1)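 Prodrug added from acetonitrile stock (100 μM) to rat plasma or simulated gastric juice at final 1 μM. Held at 37 °C, sampled 0, 15, 30, 60, 120 min. Quenched with two volumes cold acetonitrile containing internal standard, centrifuged, supernatant analyzed by LC-MS/MS. Half-life as mean of duplicate experiments.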

The nature of data set [4]: Stability of the compound in rat plasma assessed as half life at 1 uM by LC/MS/MS analysis. The format is ADME, cell-free. The essentials: as §1

Molecules are shown by their SMILES.

Take `CCCc1nc(C(C)(C)O)c(C(=O)OCc2c[nH]c(=O)[nH]c2=O)n1Cc1ccc(-c2ccccc2-c2nnn[nH]2)cc1`: the remaining at 0.5 h, 50 ug/mL in data set [1] is 96.3%.

For the molecule `CCCCCCCCOC(=O)c1c(C(C)(C)O)nc(CCC)n1Cc1ccc(-c2ccccc2-c2nnn[nH]2)cc1`, the remaining at 0.5 h, 50 ug/mL in data set [1] turned out to be 90.2%.

As for `CCCc1nc(C(C)(C)O)c(C(=O)OC(C)OC(=O)c2ccccc2)n1Cc1ccc(-c2ccccc2-c2nnn[nH]2)cc1` (stereo not drawn), in data set [1], the remaining at 0.5 h, 50 ug/mL was 85.8%.

As usually defined, the half-life is how long it takes for the measured level to halve. Consider `CCCc1nc(C(C)(C)O)c(C(=O)OCc2oc(=O)oc2C)n1Cc1ccc(-c2ccccc2-c2nnn[nH]2)cc1` [OLMESARTAN MEDOXOMIL], for which the half-life at 1 µM in data set [2] was 4.95 min; in data set [3], > 1000 min; in data set [4] it was 0.956 min.

Turning to `CCCc1nc(C(C)(C)O)c(C(=O)OCOC(=O)C23CC4CC(CC(C4)C2)C3)n1Cc1ccc(-c2ccccc2-c2nnn[nH]2)cc1`, the figures for the half-life at 1 µM in data set [2], in data set [3] and in data set [4] were 2.28 min, 312 min and 10 min, respectively. The remaining at 0.5 h, 50 ug/mL in data set [1] was determined as 79.8%.

Regarding `CCCc1nc(C(C)(C)O)c(C(=O)OC(C)OC(=O)C2CCCCC2)n1Cc1ccc(-c2ccccc2-c2nnn[nH]2)cc1` (stereo not drawn), the half-life at 1 µM in data set [2] is 2.7 min; in data set [3] it was 928 min; in data set [4], 9.68 min.
